In ChEMBL document CHEMBL3259728, “Design, synthesis and biological evaluation of some novel substituted quinazolines as antitumor agents” (2014):

Tests used:
Assay type in all cases: functional
M14 = test: Growth inhibition of human M14 cells assessed as cell growth at 10^-4 M after 48 hrs by SRB assay; conditions: M14, 48 h, read-out: Activity
[1] = Growth inhibition of human SF295 cells assessed as cell growth at 10^-4 M after 48 hrs by SRB assay; conditions: SF-295, 48 h, read-out: Activity
NCI-H460 = test: Growth inhibition of human NCI-H460 cells assessed as cell growth at 10^-4 M after 48 hrs by SRB assay; conditions: NCI-H460, 48 h, read-out: Activity
[2] = Growth inhibition of human HOP92 cells assessed as cell growth at 10^-4 M after 48 hrs by SRB assay; conditions: HOP-92, 48 h, read-out: Activity
[3] = Growth inhibition of human Hs578T cells assessed as cell growth at 10^-5 M after 48 hrs by SRB assay; conditions: Hs-578T, read-out: Activity
Malme-3M [4] = test: Growth inhibition of human MALME-3M cells assessed as cell growth at 10^-8 M after 48 hrs by SRB assay; conditions: read-out: Activity
PC-3 = test: Growth inhibition of human PC3 cells assessed as cell growth at 10^-5 M after 48 hrs by SRB assay; conditions: PC-3, 48 h, read-out: Activity
CAKI-1 = test: Growth inhibition of human CAKI-1 cells assessed as cell growth at 10^-5 M after 48 hrs by SRB assay; conditions: CAKI-1, 48 h, read-out: Activity
Outline: (§1)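 Five-dose NCI panel protocol. Each dose (10^-4 to 10^-8 M, 10-fold steps) was given as 48 h continuous exposure, and protein was measured by SRB staining. Percentage growth at each level is [(Ti−Tz)/(C−Tz)]×100, where Tz is time-zero absorbance and C is untreated control.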

[5] = Growth inhibition of human UACC257 cells assessed as cell growth at 10^-5 M after 48 hrs by SRB assay; conditions: UACC-257, 48 h, read-out: Activity
[6] = Growth inhibition of human SF295 cells assessed as cell growth at 10^-5 M after 48 hrs by SRB assay; conditions: SF-295, 48 h, read-out: Activity
KM12 = test: Growth inhibition of human KM12 cells assessed as cell growth at 10^-5 M after 48 hrs by SRB assay; conditions: KM12, 48 h, read-out: Activity
K562 = test: Growth inhibition of human K562 cells assessed as cell growth at 10^-5 M after 48 hrs by SRB assay; conditions: K562, 48 h, read-out: Activity
[7] = Growth inhibition of human Hs578T cells assessed as cell growth at 10^-6 M after 48 hrs by SRB assay; conditions: Hs-578T, read-out: Activity
MDA-MB-231 = test: Growth inhibition of human MDA-MB-231 cells assessed as cell growth at 10^-6 M after 48 hrs by SRB assay; conditions: MDA-MB-231, 48 h, read-out: Activity
DU-145 = test: Growth inhibition of human DU145 cells assessed as cell growth at 10^-6 M after 48 hrs by SRB assay; conditions: DU-145, 48 h, read-out: Activity
SNB-19 = test: Growth inhibition of human SNB19 cells assessed as cell growth at 10^-6 M after 48 hrs by SRB assay; conditions: SNB-19, 48 h, read-out: Activity
NCI-H226 = test: Growth inhibition of human NCI-H226 cells assessed as cell growth at 10^-4 M after 48 hrs by SRB assay; conditions: NCI-H226, 48 h, read-out: Activity
HOP-62 = test: Growth inhibition of human HOP62 cells assessed as cell growth at 10^-4 M after 48 hrs by SRB assay; conditions: HOP-62, 48 h, read-out: Activity
[8] = Growth inhibition of human EKVX cells assessed as cell growth at 10^-5 M after 48 hrs by SRB assay; conditions: read-out: Activity
A498 = test: Growth inhibition of human A498 cells assessed as cell growth at 10^-8 M after 48 hrs by SRB assay; conditions: A498, 48 h, read-out: Activity; outline: as §1
ACHN [9] = test: Cytotoxicity against human ACHN cells after 48 hrs by SRB assay
Outline: (§2)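 NCI 60-cell-line panel of human tumour lines from nine cancer types. Continuous 48 h exposure at five 10-fold dilutions from 10^-4 to 10^-8 M, with 5-FU as positive control. SRB protein stain read spectrophotometrically at time zero, untreated control and each concentration. GI50, TGI and LC50 were derived from the [(Ti−Tz)/(C−Tz)]×100 growth relations, and out-of-range values are given as > or < the tested limits.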

[10] = Cytotoxicity against human OVCAR5 cells after 48 hrs by SRB assay; conditions: OVCAR-5, 48 h; outline: as §2
Malme-3M [11] = test: Cytotoxicity against human MALME-3M cells after 48 hrs by SRB assay; outline: as §2
SF-268 = test: Cytotoxicity against human SF268 cells after 48 hrs by SRB assay; conditions: SF-268, 48 h; outline: as §2
SW-620 = test: Growth inhibition of human SW620 cells assessed as cell growth at 10^-6 M after 48 hrs by SRB assay; conditions: SW-620, 48 h, read-out: Activity
[12] = Growth inhibition of human BT549 cells assessed as cell growth at 10^-7 M after 48 hrs by SRB assay; conditions: BT-549, 48 h, read-out: Activity; outline: as §1
[13] = Growth inhibition of human UO31 cells assessed as cell growth at 10^-8 M after 48 hrs by SRB assay; conditions: UO-31, 48 h, read-out: Activity
ACHN [14] = test: Growth inhibition of human ACHN cells assessed as cell growth at 10^-8 M after 48 hrs by SRB assay; conditions: read-out: Activity; outline: as §1
[15] = Cytotoxicity against human EKVX cells after 48 hrs by SRB assay; outline: as §2
786-0 = test: Growth inhibition of human 786-0 cells assessed as cell growth at 10^-4 M after 48 hrs by SRB assay; conditions: 786-0, 48 h, read-out: Activity; outline: as §1
[16] = Growth inhibition of human OVCAR4 cells assessed as cell growth at 10^-4 M after 48 hrs by SRB assay; conditions: OVCAR-4, 48 h, read-out: Activity
[17] = read-out: LC50 (the source's name)
[18] = read-out: pLC50 (the source's name) (converted)

Cc1ccc(-c2nc3ccc(Cl)cc3c(=O)n2/N=C/c2ccccc2)cc1
growth at 100 µM (M14): 47% | growth at 100 µM [1]: 18% | growth at 100 µM (NCI-H460): 24% | growth at 100 µM [2]: 15% | growth at 10 µM [3]: 3% | growth at 0.01 µM (Malme-3M [4]): 92% | growth at 10 µM (PC-3): 66% | growth at 10 µM (CAKI-1): 38% | growth at 10 µM [5]: 73% | growth at 10 µM [6]: 36% | growth at 10 µM (KM12): 74% | growth at 10 µM (K562): 72% | growth at 1 µM [7]: 84% | growth at 1 µM (MDA-MB-231): 78% | growth at 1 µM (DU-145): 96% | growth at 1 µM (SNB-19): 88% | growth at 100 µM (NCI-H226): 18% | growth at 100 µM (HOP-62): -64% | growth at 10 µM [8]: 34% | growth at 0.01 µM (A498): 88% | GI50 (ACHN [9]; read-out: GI50): 0.627 µM | CC50 (ACHN [9]; [17]): > 100 µM | TGI (ACHN [9]; read-out: TGI): > 100 µM | GI50 (ACHN [9]; read-out: pGI50 (converted)): 0.631 µM | CC50 (ACHN [9]; [18]): > 100 µM | TGI (ACHN [9]; read-out: pTGI): > 100 µM | GI50 ([10]; read-out: GI50): > 100 µM | CC50 [10, 17]: > 100 µM | TGI ([10]; read-out: TGI): > 100 µM | GI50 ([10]; read-out: pGI50 (converted)): > 100 µM | CC50 [10, 18]: > 100 µM | TGI ([10]; read-out: pTGI): > 100 µM | GI50 (Malme-3M [11]; read-out: GI50): 5.97 µM | CC50 (Malme-3M [11]; [17]): > 100 µM | TGI (Malme-3M [11]; read-out: TGI): > 100 µM | GI50 (Malme-3M [11]; read-out: pGI50 (converted)): 6.03 µM | CC50 (Malme-3M [11]; [18]): > 100 µM | TGI (Malme-3M [11]; read-out: pTGI): > 100 µM | GI50 (SF-268; read-out: GI50): 9.98 µM | CC50 (SF-268; [17]): > 100 µM | TGI (SF-268; read-out: TGI): > 100 µM | GI50 (SF-268; read-out: pGI50 (converted)): 10 µM | CC50 (SF-268; [18]): > 100 µM | TGI (SF-268; read-out: pTGI): > 100 µM | growth at 1 µM (SW-620): 89% | growth at 0.1 µM [12]: 94% | growth at 0.01 µM [13]: 77% | growth at 0.01 µM (ACHN [14]): 93% | GI50 ([15]; read-out: GI50): 4.15 µM | CC50 [15, 17]: > 100 µM | TGI ([15]; read-out: TGI): > 100 µM | GI50 ([15]; read-out: pGI50 (converted)): 4.17 µM | CC50 [15, 18]: > 100 µM | TGI ([15]; read-out: pTGI): > 100 µM | growth at 100 µM (786-0): 17% | growth at 100 µM [16]: 26%
